Sampled rows, rich in hits. Any-hit rate of the full collection: about 2.3%.
TRPC4 block: inhibitors of mouse TRPC4 channel, primary screen, Fluo4 calcium, HEK293 TRPC4beta/mu-opioid cells; Short transient receptor potential channel 4 (Mus musculus), Q9QUQ5; B-score at 10 µM; actives 0.39% (n = 300,000); DAMGO-evoked Fluo4 calcium flux; hits give low values;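 active = B-score over 3 SD under the library average, no early fluorescence shift, positive overall ratio signal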
Target sequence (Q9QUQ5 whole entry, looked up): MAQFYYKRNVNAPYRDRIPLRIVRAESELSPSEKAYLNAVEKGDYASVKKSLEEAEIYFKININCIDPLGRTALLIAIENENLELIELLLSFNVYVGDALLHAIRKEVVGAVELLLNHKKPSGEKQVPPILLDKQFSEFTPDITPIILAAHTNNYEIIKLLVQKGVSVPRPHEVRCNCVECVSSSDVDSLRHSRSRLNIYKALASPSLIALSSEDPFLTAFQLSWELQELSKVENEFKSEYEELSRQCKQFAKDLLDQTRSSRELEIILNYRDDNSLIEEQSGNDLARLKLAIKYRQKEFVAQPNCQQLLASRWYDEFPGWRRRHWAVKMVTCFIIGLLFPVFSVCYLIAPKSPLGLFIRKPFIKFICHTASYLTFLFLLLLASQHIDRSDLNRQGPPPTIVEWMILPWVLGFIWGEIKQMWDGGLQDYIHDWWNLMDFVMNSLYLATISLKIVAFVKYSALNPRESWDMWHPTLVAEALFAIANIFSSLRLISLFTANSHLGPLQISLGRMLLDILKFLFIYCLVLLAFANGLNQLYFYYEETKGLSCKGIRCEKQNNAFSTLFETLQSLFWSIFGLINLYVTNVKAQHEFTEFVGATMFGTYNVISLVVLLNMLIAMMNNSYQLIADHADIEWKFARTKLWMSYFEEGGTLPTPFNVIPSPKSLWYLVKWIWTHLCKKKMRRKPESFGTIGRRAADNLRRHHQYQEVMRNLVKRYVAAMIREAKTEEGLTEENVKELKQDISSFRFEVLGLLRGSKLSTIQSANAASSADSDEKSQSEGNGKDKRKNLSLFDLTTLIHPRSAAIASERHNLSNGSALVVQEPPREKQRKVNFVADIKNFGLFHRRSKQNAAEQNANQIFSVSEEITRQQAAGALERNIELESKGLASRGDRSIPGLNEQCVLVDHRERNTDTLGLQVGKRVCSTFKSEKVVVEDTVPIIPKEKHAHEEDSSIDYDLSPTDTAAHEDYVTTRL
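material = TRPC4beta/mu-opioid receptor HEK293 cell line | probe or stimulus = sequential submaximal and maximal DAMGO stimulation | compound dosing = one concentration per compound | measured by = Fluo4 Ca2+ flux fluorescence | evaluation = integrated fluorescence ratio relative to baseline, converted to per-well B score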
TRPC6 inhibitor: mouse TRPC6 channel inhibitors, primary screen, cell-based, HEK293, membrane potential dye; Short transient receptor potential channel 6 (Mus musculus), Q61143; ACh-evoked depolarization; hits give low values; B-score at 10 µM; actives 1.1% (n = 310,000); AID 2553, 2010;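 active = B-score under library mean minus 3 SD, initial fluorescence not abnormally high, positive integrated signal ratio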;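 note: B-score derived from integrated fluorescence ratio over the kinetic read; more negative B-score means stronger inhibition of depolarization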
TRPC4 PAM: positive allosteric modulators of TRPC4, primary screen, cell-based, mouse TRPC4beta, HEK293 mu-opioid, Fluo-4 calcium; DAMGO EC20, Fluo-4 Ca2+ flux; hits give high values; actives 0.42% (n = 310,000); B-score at 10 µM; Short transient receptor potential channel 4 (Mus musculus), Q9QUQ5;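 active = B-score of calcium response area above 5 SD of library B-scores, with initial fluorescence ratio within 5 SD of library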;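 note: B-score of integrated fluorescence ratio over time as area under calcium response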
TRPC6 act: mouse TRPC6 channel activators, primary screen, cell-based, HEK293, membrane potential dye; Short transient receptor potential channel 6 (Mus musculus), Q61143; HEK293-TRPC6 membrane potential dye fluorescence; hits give high values; B-score at 10 µM; actives 0.13% (n = 310,000); AID 2550, 2010;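 active = B-score of the integrated fluorescence ratio above library mean plus 3 SD, and starting fluorescence ratio within library mean plus 5 SD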;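 note: higher score means more depolarization so channel activation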
TRPC4 agonist: activators of mouse TRPC4 channel, primary screen, Fluo4 calcium, HEK293 TRPC4beta/mu-opioid cells. Short transient receptor potential channel 4 (Mus musculus), Q9QUQ5. Fluo4 calcium fluorescence; hits give high values. B-score at 10 µM. actives 0.49% (n = 310,000). AID 2237, 2010;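 active = B-score above 5 SD of library B-scores, and initial fluorescence ratio not above library mean plus 5 SD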;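 note: positive B-score marks a calcium rise read as TRPC4 activation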
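Assay system: HEK293 stable line with TRPC4beta plus mu-opioid receptor. Times: dye 45 min RT, read 110 s. Measured by: kinetic Fluo4 calcium fluorescence. Measure: B score of integrated ratio. Controls: assay buffer as low control, maximal DAMGO as high control.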
TRPC4 spec 2: mouse TRPC4 off-target activity of TRPC6 inhibitors, second screen | shares compounds with TRPC6 inhibitor | HEK293 TRPC4/MOR, membrane potential dye fluorescence; channel activated by saturating DAMGO dose | inhibition, % at 10 µM | actives 42% (n = 920);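 active = compounds whose fluorescence signal differed from control wells by over 3 SD, either direction, in both duplicate plates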
TRPC4 spec: mouse TRPC4 modulation by TRPC6 hits, confirmation, selectivity assay for TRPC6 inhibitor project, cell-based, HEK293 TRPC4/mu-opioid, membrane potential dye; shares compounds with TRPC6 inhibitor; membrane potential fluorescence; activity change, negative = inhibition, % at 10 µM; actives 61% (n = 920); AID 2777, 2010;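 active = rise or fall in signal beyond 3 SD of buffer-only wells in both replicate plates, either sign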;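 note: integrated kinetic ratio of fluorescence range over baseline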
HEK293 MPD ctr 2-1: nonspecific membrane potential effects, parental HEK293, confirmation, counter-screen for TRPC6 inhibitor project, cell-based, second counter screen; shares compounds with TRPC6 inhibitor; parental HEK293 membrane potential dye fluorescence; maximal acetylcholine challenge after compound addition; signal change vs control, % at 10 µM; actives 31% (n = 920); AID 2779, 2010;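 active = membrane potential signal moving either way by over 3 SD of the maximum-effect control, in both duplicate plates, meaning non-specific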
HEK293 MPD ctr-1: membrane potential modulation in parental HEK293, confirmation, counter-screen for TRPC6 inhibitor project, cell-based | shares compounds with TRPC6 inhibitor | parental HEK293 membrane potential dye fluorescence | membrane potential signal change, % at 10 µM | actives 60% (n = 920);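 active = membrane potential signal shifting up or down by more than 3 SD of buffer-only wells, on both duplicate plates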
HEK293 MPD ctr-2: parental HEK293 membrane potential modulation, confirmation, counter-screen for TRPC6 modulator project, cell-based. AID 488924, 2010. actives 51% (n = 2,400). membrane potential signal change, % at 10 µM. shares compounds with TRPC6 inhibitor. membrane potential dye fluorescence;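 active = membrane potential signal moves up or down beyond 5 SD from buffer-only wells, on both duplicate plates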
HEK293 MPD ctr 2-2: second check of TRPC6 modulator effects in parental HEK293 cells; shares compounds with TRPC6 inhibitor; membrane potential dye fluorescence; after compound, maximal acetylcholine stimulation; inhibition, % at 10 µM; actives 14% (n = 2,400); AID 488926;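 active = membrane potential signal drops by more than 5 SD from the mean control signal, in both duplicate plates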;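 note: plate controls were acetylcholine ECmax control wells for no effect and buffer only wells for full effect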
TRPC4 ctr mod: TRPC4 modulation by TRPC6 hit compounds, confirmation, selectivity assay for TRPC6 modulator project, cell-based, HEK293 TRPC4/mu-opioid, membrane potential dye, mouse. shares compounds with TRPC6 inhibitor. membrane potential fluorescence. percent change from control (negative = decrease, positive = increase), % at 10 µM. actives 69% (n = 2,400);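 active = membrane potential signal moved up or down beyond 5 SD of buffer control wells, in both duplicate plates, actives on both sides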;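 note: plate controls were assay buffer wells for no effect and DAMGO maximal-effect wells for full effect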
TRPC4/MOR inh 2: mouse TRPC4 off-target activity of TRPC6 modulators, second screen | shares compounds with TRPC6 inhibitor | HEK293 TRPC4/mu-opioid, membrane potential dye fluorescence; stimulated with maximal-effect DAMGO | inhibition, % at 10 µM | actives 55% (n = 2,400);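 active = drop in membrane potential signal beyond 5 SD of the control wells in both duplicate plates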;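 note: TRPC4 counter screen for TRPC6 hits run under conditions tuned for TRPC6 not TRPC4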
TRPC6 inh conf: mouse TRPC6 channel inhibitors, confirmation, HEK293 cells, membrane potential dye, duplicate. inhibition, % at 10 µM. actives 43% (n = 3,300). shares compounds with TRPC6 inhibitor. ACh-evoked depolarization;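 active = fluorescence ratio falls more than 5 SD below the full-stimulation control mean, in both duplicate runs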;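 note: integrated fluorescence ratio of peak minus minimum over baseline after agonist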
TRPC6 act confirm: mouse TRPC6 channel activators, confirmation, HEK293 cells, membrane potential dye, duplicate | shares compounds with TRPC6 inhibitor | actives 11% (n = 2,800) | HEK293-TRPC6 membrane potential dye fluorescence, FDSS | activation, % at 10 µM | AID 488961, 2010;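 active = ratio signal rise beyond 5 SD above unstimulated control wells' mean, seen in both duplicate runs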;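 note: plate controls were buffer EC0 wells for no effect and acetylcholine ECmax response for full effect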
An asterisk follows results filed as active.

What do the screens show for `CCCN(CCC)c1nc(-c2ccccn2)nc2ccccc12`?
TRPC4 block: inactive; TRPC6 inhibitor: -5.5*; TRPC4 PAM: inactive; TRPC6 act: inactive; TRPC4 agonist: inactive; HEK293 MPD ctr-2: inactive; HEK293 MPD ctr 2-2: 78%*; TRPC4 ctr mod: inactive; TRPC4/MOR inh 2: 68%*; TRPC6 inh conf: 76%*; TRPC6 act confirm: inactive

How did Cn1c(=O)c2c(nc(SCCN3CCOCC3)n2Cc2ccccc2Cl)n(C)c1=O do in these assays?
TRPC4 block: inactive; TRPC6 inhibitor: inactive; TRPC4 PAM: inactive; TRPC6 act: inactive; TRPC4 agonist: inactive

What do the screens show for `Cc1ccc(C#CC[N+]2(CC#Cc3ccc(C)cc3)CCCCC2)cc1`?
TRPC4 block: inactive; TRPC6 inhibitor: -5.4*; TRPC4 PAM: inactive; TRPC6 act: inactive; TRPC4 agonist: inactive; HEK293 MPD ctr-2: 92%*; HEK293 MPD ctr 2-2: inactive; TRPC4 ctr mod: 17%*; TRPC4/MOR inh 2: inactive; TRPC6 inh conf: 44%*

Results for CCN(CC)S(=O)(=O)c1ccc(C(C)NC(=O)Cc2c[nH]c3ccccc23)cc1 (centres undefined) ?
TRPC4 block: inactive; TRPC6 inhibitor: inactive; TRPC4 PAM: inactive; TRPC6 act: inactive; TRPC4 agonist: inactive

What do the screens show for `CCCCN1C=CC(=C2N=c3cccc([N+](=O)[O-])c3=N2)C=C1`?
TRPC4 block: inactive; TRPC6 inhibitor: -5.6*; TRPC4 PAM: inactive; TRPC6 act: inactive; TRPC4 agonist: inactive; HEK293 MPD ctr-2: -132%*; HEK293 MPD ctr 2-2: 78%*; TRPC4 ctr mod: -20%*; TRPC4/MOR inh 2: 49%*; TRPC6 inh conf: 58%*; TRPC6 act confirm: inactive

What do the screens show for `NC1=NC2(CCCCC2)n2c(nc3ccccc32)N1`?
TRPC4 block: inactive; TRPC6 inhibitor: inactive; TRPC4 PAM: inactive; TRPC6 act: inactive; TRPC4 agonist: inactive

How did CCCCOC(=O)c1ccc(NC(=O)c2ocnc2C)cc1 do in these assays?
TRPC4 block: inactive; TRPC6 inhibitor: -6.7*; TRPC4 PAM: inactive; TRPC6 act: inactive; TRPC4 agonist: inactive; TRPC4 spec 2: inactive; TRPC4 spec: inactive; HEK293 MPD ctr 2-1: inactive; HEK293 MPD ctr-1: inactive; TRPC6 inh conf: inactive; TRPC6 act confirm: inactive

What do the screens show for `c1ccc(C[C@H]2CNCCN2CCCCC2CCCCC2)cc1`?
TRPC4 block: inactive; TRPC6 inhibitor: -6*; TRPC4 PAM: inactive; TRPC6 act: inactive; TRPC4 agonist: inactive; HEK293 MPD ctr-2: inactive; HEK293 MPD ctr 2-2: inactive; TRPC4 ctr mod: inactive; TRPC4/MOR inh 2: 48%*; TRPC6 inh conf: inactive; TRPC6 act confirm: inactive

How did CC(C)c1ccc(OCC(=O)Nc2cccc3c2CCCC3)cc1 do in these assays?
TRPC4 block: inactive; TRPC6 inhibitor: inactive; TRPC4 PAM: inactive; TRPC6 act: inactive; TRPC4 agonist: inactive

What do the screens show for `CCn1c2c(c(=N)c3c1CCC3)CCCC2`?
TRPC4 block: inactive; TRPC6 inhibitor: -5.3*; TRPC4 PAM: inactive; TRPC6 act: inactive; TRPC4 agonist: inactive; HEK293 MPD ctr-2: -284%*; HEK293 MPD ctr 2-2: inactive; TRPC4 ctr mod: -48%*; TRPC4/MOR inh 2: 31%*; TRPC6 inh conf: inactive; TRPC6 act confirm: inactive

What do the screens show for `CCN(CC)CCN1C(=O)c2ccccc2NC1c1ccc(Br)cc1` (centres undefined)?
TRPC4 block: inactive; TRPC6 inhibitor: -6.7*; TRPC4 PAM: inactive; TRPC6 act: inactive; TRPC4 agonist: inactive; HEK293 MPD ctr-2: inactive; HEK293 MPD ctr 2-2: inactive; TRPC4 ctr mod: 18%*; TRPC4/MOR inh 2: 42%*; TRPC6 inh conf: inactive

What do the screens show for `CCOC(=O)c1ccc2ncc(C(=O)OCC)c(Nc3ccc(N4CCOCC4)cc3)c2c1`?
TRPC4 block: inactive; TRPC6 inhibitor: -9.7*; TRPC4 PAM: inactive; TRPC6 act: inactive; TRPC4 agonist: inactive; HEK293 MPD ctr-2: -186%*; HEK293 MPD ctr 2-2: inactive; TRPC4 ctr mod: -46%*; TRPC4/MOR inh 2: 42%*; TRPC6 inh conf: inactive; TRPC6 act confirm: inactive

Source: PubChem BioAssay
